According to ChEMBL document CHEMBL1138317, “Antibacterial oxazolidinones possessing a novel C-5 side chain. (5R)-trans-3-[3-Fluoro-4- (1-oxotetrahydrothiopyran-4-yl)phenyl]-2- oxooxazolidine-5-carboxylic acid amide (PF-00422602), a new lead compound” (J Med Chem, 2007):
≈ marks a conversion by molar mass, not a printed value. Calls of active or inactive are those of the source. The rule behind the calls is not given here.

Key:
Streptococcus pneumoniae [1] = test: Antibacterial activity against levofloxacin-penicillin-resistant Streptococcus pneumoniae SV1 SP3 by microbroth technology; assay type: functional
In short: (§1)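 Drug-resistant panel strains (levofloxacin/oxacillin-resistant S. aureus, levofloxacin/penicillin-resistant S. pneumoniae, vancomycin-resistant E. faecalis and E. faecium). Broth microdilution MIC in µg/mL; value reported as MIC90 across the strains of each resistant group.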

Staphylococcus aureus [2] = test: Antibacterial activity against Staphylococcus aureus UC76 in po dosed CD1 mouse systemic infection model assessed as mortality after 7 days; assay type: functional
Moraxella catarrhalis = test: Antibacterial activity against Moraxella catarrhalis by microbroth technology; assay type: functional
In short: (§2)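 MIC determined by broth microdilution, reported in µg/mL.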

Enterococcus faecium = test: Antibacterial activity against vancomycin-resistant Enterococcus faecium by micro-broth technology; assay type: functional; in short: as §1
Staphylococcus aureus [3] = test: Antibacterial activity against levofloxacin-oxacillin-resistant Staphylococcus aureus UC76 SA1 by micro-broth technology; assay type: functional; in short: as §1
[4] = biological target: T1, Amine oxidase [flavin-containing] A (Homo sapiens, UniProt P21397); test: Inhibition of human recombinant MAOA
T1 sequence (P21397 whole entry): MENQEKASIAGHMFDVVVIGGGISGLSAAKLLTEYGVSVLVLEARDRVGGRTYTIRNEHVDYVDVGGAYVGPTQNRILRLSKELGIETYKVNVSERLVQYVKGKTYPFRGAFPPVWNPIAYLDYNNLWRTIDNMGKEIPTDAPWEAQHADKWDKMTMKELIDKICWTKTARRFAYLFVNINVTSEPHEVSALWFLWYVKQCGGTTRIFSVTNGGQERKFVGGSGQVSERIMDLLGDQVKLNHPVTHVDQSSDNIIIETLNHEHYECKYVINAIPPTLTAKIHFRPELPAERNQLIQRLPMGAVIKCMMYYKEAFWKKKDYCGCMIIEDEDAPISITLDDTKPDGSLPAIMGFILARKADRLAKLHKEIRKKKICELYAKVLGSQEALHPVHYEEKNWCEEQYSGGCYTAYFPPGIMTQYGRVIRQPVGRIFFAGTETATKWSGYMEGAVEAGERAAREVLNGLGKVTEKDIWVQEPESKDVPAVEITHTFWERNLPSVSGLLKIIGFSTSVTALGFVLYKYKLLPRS

Haemophilus influenzae = test: Antibacterial activity against Haemophilus influenzae by micro-broth technology; assay type: functional; in short: as §2
Enterococcus faecalis = test: Antibacterial activity against vancomycin-resistant Enterococcus faecalis MGH2 EF1 by microbroth technology; assay type: functional; in short: as §1
Escherichia coli = test: Inhibition of protein synthesis in Escherichia coli by cell-free transcription-translation assay; assay type: functional
In short: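 E. coli cell-free coupled transcription/translation run in microtiter format with a luciferase reporter; luminescence was the read-out for protein synthesis.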

Cytochrome P450 2D6 = Cytochrome P450 2D6 (Homo sapiens, UniProt P10635); test: Inhibition of human liver microsome CYP2D6; assay type: ADME, microsomes
In short: (§3)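 Done in duplicate with 0.03-0.2 mg/mL human liver microsomes, 1 mM NADPH and 50 mM potassium phosphate, pH 7.4. Probe substrates: 30 µM phenacetin (1A2), 7.5 µM diclofenac (2C9), 50 µM […], 10 µM dextromethorphan (2D6), and 50 µM phenacetin, 50 µM midazolam or 1.5 µM felodipine (3A4). Drug was tested at 0-1000 µM. Reactions were quenched with ice-cold acetonitrile after 7-30 min and analysed by LC/MS.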

Streptococcus pyogenes = test: Antibacterial activity against Streptococcus pyogenes C203 by micro-broth technology; assay type: functional
[5] = Clearance in mouse at 4 mg/kg, iv; assay type: ADME, organism-based; parameters: dose 4 mg/kg, route intravenous; settings: in vivo
Rattus norvegicus [6] = test: Effect on hematology in Sprague-Dawley rat assessed as increase in hemoglobin at 600 mg/kg/day, po after 14 days; assay type: ADME, organism-based; parameters: route oral; settings: in vivo, 336 h
In short: (§4)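 Female Sprague-Dawley rats received vehicle or drug by oral gavage daily for 14 days, at doses of 40-1000 (mg/kg)/day across the studies. End points were moribundity or lethality, hematology (RBC, hemoglobin, hematocrit, reticulocytes), bone marrow M:E ratio and plasma AUC(0-24).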

[7] = AUC (0 to 24 hrs) in Sprague-Dawley rat plasma at 200 mg/kg/day, po after 14 days; assay type: ADME, organism-based; parameters: dose 200 mg/kg/day, time < 24 hr, route oral; in short: as §4
[8] = Half life in mouse at 20 mg/kg, po; assay type: ADME, organism-based; parameters: dose 20 mg/kg, route oral; settings: in vivo
[9] = AUC in mouse at 20 mg/kg, po; assay type: ADME, organism-based; parameters: dose 20 mg/kg, route oral; settings: plasma
Rattus norvegicus [10] = test: AUC in Sprague-Dawley rat at 20 mg/kg, po; assay type: ADME, organism-based, Plasma; parameters: dose 20 mg/kg, route oral; settings: in vivo
Rattus norvegicus [11] = test: Toxicity in Sprague-Dawley rat at 600 mg/kg/day, po after 14 days; assay type: organism-based; parameters: route oral; settings: in vivo, 336 h; in short: as §4
Rattus norvegicus [12] = test: Effect on hematology in Sprague-Dawley rat assessed as increase in hematocrit at 600 mg/kg/day, po after 14 days; assay type: ADME, organism-based; parameters: route oral; settings: in vivo, 336 h; in short: as §4
Cytochrome P450 2C9 = Cytochrome P450 2C9 (Homo sapiens, UniProt P11712); test: Inhibition of human liver microsome CYP2C9; assay type: ADME, microsomes; in short: as §3
[13] = Half life in dog at 20 mg/kg, po; assay type: ADME, organism-based, Canis lupus familiaris; parameters: dose 20 mg/kg, route oral; settings: in vivo
Cytochrome P450 1A2 = biological target: T2, Cytochrome P450 1A2 (Homo sapiens, UniProt P05177); test: Inhibition of human liver microsome CYP1A2; assay type: ADME, microsomes; in short: as §3
T2 sequence (P05177 whole entry): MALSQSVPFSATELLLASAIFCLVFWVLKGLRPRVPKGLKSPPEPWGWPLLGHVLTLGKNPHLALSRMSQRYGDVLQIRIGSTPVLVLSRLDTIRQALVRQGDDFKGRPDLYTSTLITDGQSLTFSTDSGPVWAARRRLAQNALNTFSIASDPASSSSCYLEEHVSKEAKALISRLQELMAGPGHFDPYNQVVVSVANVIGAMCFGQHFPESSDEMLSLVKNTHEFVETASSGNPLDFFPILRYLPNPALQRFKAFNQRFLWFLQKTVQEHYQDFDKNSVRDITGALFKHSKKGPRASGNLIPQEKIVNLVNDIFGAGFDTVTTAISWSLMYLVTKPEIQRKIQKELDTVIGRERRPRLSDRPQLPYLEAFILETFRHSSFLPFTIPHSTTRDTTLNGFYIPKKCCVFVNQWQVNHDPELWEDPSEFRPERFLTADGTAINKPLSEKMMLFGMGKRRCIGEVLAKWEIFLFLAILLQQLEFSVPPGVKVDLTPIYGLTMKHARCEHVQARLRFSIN

Canis familiaris [14] = test: AUC in dog at 20 mg/kg, po; assay type: ADME, organism-based, Canis lupus familiaris, Plasma; parameters: dose 20 mg/kg, route oral; settings: in vivo
Rattus norvegicus [15] = test: Effect on hematology in Sprague-Dawley rat assessed as increase in red blood cells at 600 mg/kg/day, po after 14 days; assay type: ADME, organism-based; parameters: route oral; settings: in vivo, 336 h; in short: as §4
[16] = AUC (0 to 24 hrs) in Sprague-Dawley rat plasma at 600 mg/kg/day, po after 14 days; assay type: ADME, organism-based; parameters: dose 600 mg/kg/day, time < 24 hr, route oral; in short: as §4
[17] = Half life in Sprague-Dawley rat at 20 mg/kg, po; assay type: ADME, organism-based; parameters: dose 20 mg/kg, route oral; settings: in vivo
[18] = Cmax in Sprague-Dawley rat at 20 mg/kg, po; assay type: ADME, organism-based; parameters: dose 20 mg/kg, route oral; settings: in vivo
Staphylococcus aureus [19] = test: Antibacterial activity against […] in po dosed CD1 mouse systemic infection model assessed as mortality after 7 days; assay type: functional
Staphylococcus aureus [20] = test: Antibacterial activity against methicillin-resistant Staphylococcus aureus SA1417 by micro-broth technology; assay type: functional
Staphylococcus aureus [21] = test: Antibacterial activity against methicillin-resistant Staphylococcus aureus SA1417 in po dosed CD1 mouse systemic infection model assessed as mortality after 7 days; assay type: functional
Streptococcus pneumoniae [22] = test: Bactericidal activity against Streptococcus pneumoniae after 48 hrs by time kill study; assay type: functional, organism-based
In short: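 Time-kill study: bacteria exposed continuously to drug at 2-16× the MIC and sampled over 48 h to assess eradication.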

Staphylococcus = test: Bacteriostatic activity against Staphylococcus after 48 hrs by time kill study; assay type: functional, organism-based
Canis familiaris [23] = test: Bioavailability in dog at 20 mg/kg, po; assay type: ADME, organism-based, Canis lupus familiaris; settings: in vivo
Enterococcus = test: Bacteriostatic activity against Enterococcus after 48 hrs by time kill study; assay type: functional, organism-based
Cytochrome P450 2C19 = Cytochrome P450 2C19 (Homo sapiens, UniProt P33261); test: Inhibition of human liver microsome CYP2C19; assay type: ADME, microsomes; in short: as §3
Cytochrome P450 3A4 = Cytochrome P450 3A4 (Homo sapiens, UniProt P08684); test: Inhibition of human liver microsome CYP3A4; assay type: ADME, microsomes; in short: as §3
[24] = Cmax in dog at 20 mg/kg, po; assay type: ADME, organism-based, Canis lupus familiaris; parameters: dose 20 mg/kg, route oral; settings: in vivo
[25] = Cmax in mouse at 20 mg/kg, po; assay type: ADME, organism-based; parameters: dose 20 mg/kg, route oral; settings: in vivo
Rattus norvegicus [26] = test: Increase in bone marrow myeloid/erythroid ratio in Sprague-Dawley rat at 600 mg/kg/day, po after 14 days; assay type: ADME, organism-based; parameters: route oral; settings: in vivo, 336 h
[27] = Volume of distribution at steady state in mouse at 4 mg/kg, iv; assay type: ADME, organism-based; parameters: dose 4 mg/kg, route intravenous; settings: in vivo, read-out: Vdss
Rattus norvegicus [28] = test: Bioavailability in Sprague-Dawley rat at 20 mg/kg, po; assay type: ADME, organism-based; settings: in vivo
Rattus norvegicus [29] = test: Effect on hematology in Sprague-Dawley rat assessed as decrease in reticulocytes at 600 mg/kg/day, po after 14 days; assay type: ADME, organism-based; parameters: route oral; scale not given: the % may be the effect or the level left; settings: in vivo, 336 h; in short: as §4
[30] = Volume of distribution at steady state in Sprague-Dawley rat at 10 mg/kg, iv; assay type: ADME, organism-based; parameters: dose 10 mg/kg, route intravenous; settings: in vivo, read-out: Vdss
[31] = Volume of distribution at steady state in dog at 4 mg/kg, iv; assay type: ADME, organism-based, Canis lupus familiaris; parameters: dose 4 mg/kg, route intravenous; settings: in vivo, read-out: Vdss

Sequence of Cytochrome P450 2C19 (P33261 whole entry): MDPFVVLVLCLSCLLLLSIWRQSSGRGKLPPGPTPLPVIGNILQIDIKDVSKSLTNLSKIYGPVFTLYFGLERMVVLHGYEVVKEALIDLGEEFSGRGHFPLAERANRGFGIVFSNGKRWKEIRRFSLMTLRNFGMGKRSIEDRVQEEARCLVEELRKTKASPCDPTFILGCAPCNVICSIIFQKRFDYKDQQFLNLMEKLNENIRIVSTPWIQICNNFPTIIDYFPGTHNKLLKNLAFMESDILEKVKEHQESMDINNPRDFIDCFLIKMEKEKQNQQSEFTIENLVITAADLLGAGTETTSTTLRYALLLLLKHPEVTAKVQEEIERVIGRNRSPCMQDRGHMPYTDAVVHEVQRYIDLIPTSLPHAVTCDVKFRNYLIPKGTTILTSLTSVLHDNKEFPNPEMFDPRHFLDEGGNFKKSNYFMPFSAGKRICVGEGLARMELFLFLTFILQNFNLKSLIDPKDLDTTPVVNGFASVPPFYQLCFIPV
Sequence of Cytochrome P450 2D6 (P10635 whole entry): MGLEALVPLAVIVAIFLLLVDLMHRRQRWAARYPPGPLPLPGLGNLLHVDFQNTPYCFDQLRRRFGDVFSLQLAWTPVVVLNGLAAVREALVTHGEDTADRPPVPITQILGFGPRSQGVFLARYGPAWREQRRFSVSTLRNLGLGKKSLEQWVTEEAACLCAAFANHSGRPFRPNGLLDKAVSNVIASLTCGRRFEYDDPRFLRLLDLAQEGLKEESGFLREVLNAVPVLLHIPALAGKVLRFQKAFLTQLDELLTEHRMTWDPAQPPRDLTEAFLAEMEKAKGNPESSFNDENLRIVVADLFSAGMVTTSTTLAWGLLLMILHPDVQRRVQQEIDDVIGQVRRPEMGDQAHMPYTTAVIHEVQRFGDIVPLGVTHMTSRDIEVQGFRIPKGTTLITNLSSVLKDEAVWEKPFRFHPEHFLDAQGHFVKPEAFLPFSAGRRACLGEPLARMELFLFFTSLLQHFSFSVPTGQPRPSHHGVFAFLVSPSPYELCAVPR
Sequence of Cytochrome P450 3A4 (P08684 whole entry): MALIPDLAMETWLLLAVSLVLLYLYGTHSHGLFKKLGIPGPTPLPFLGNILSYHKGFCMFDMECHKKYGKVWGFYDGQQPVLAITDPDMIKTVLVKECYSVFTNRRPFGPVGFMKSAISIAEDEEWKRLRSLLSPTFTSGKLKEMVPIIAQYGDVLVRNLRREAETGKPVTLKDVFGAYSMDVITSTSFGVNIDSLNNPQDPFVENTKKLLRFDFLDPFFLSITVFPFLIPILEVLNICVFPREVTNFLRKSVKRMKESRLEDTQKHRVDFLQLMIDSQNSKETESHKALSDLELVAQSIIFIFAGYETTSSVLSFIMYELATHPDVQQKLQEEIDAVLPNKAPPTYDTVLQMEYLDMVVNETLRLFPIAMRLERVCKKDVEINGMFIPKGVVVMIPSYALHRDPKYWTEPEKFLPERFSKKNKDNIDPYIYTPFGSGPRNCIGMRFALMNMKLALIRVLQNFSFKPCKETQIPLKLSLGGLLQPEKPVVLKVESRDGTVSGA
Sequence of Cytochrome P450 2C9 (P11712 whole entry): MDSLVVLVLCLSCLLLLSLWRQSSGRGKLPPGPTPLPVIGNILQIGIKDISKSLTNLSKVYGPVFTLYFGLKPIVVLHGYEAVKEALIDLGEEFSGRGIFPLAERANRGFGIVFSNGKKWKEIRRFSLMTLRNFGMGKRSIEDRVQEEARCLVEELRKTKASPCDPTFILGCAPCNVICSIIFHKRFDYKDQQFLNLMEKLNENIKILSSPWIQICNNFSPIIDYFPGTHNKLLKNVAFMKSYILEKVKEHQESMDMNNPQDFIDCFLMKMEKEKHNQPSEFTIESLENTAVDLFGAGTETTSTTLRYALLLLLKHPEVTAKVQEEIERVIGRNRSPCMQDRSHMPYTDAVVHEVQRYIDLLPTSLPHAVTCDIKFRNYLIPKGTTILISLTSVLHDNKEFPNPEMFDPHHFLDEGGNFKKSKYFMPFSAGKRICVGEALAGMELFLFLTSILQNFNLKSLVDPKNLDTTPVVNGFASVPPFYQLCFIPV

Structure (SMILES): NC(=O)[C@H]1CN(c2cc(F)c(C3CCS(=O)(=O)CC3)c(F)c2)C(=O)O1
- MIC (Streptococcus pneumoniae [1]): 4 µg/mL (≈ 10.7 µM)
- PD50 (Staphylococcus aureus [2]): 15 mg/kg
- MIC (Moraxella catarrhalis): > 8 µg/mL
- MIC (Enterococcus faecium): 8 µg/mL (≈ 21.4 µM)
- MIC (Staphylococcus aureus [3]): 4 µg/mL (≈ 10.7 µM)
- IC50 [4]: 293 µM
- MIC (Haemophilus influenzae): > 8 µg/mL
- MIC (Enterococcus faecalis): 4 µg/mL (≈ 10.7 µM)
- IC50 (Escherichia coli): 6.28 µM

Structure (SMILES): NC(=O)[C@H]1CN(c2ccc([C@H]3CC[S@+]([O-])CC3)c(F)c2)C(=O)O1
- IC50 (Cytochrome P450 2D6): > 900 µM
- MIC90 (Streptococcus pneumoniae [1]): 2 µg/mL (≈ 5.88 µM)
- PD50 (Staphylococcus aureus [2]): 1.25 mg/kg
- MIC (Streptococcus pyogenes): 4 µg/mL (≈ 11.8 µM)
- clearance [5]: 25.2 mL/min/kg
- Activity (Rattus norvegicus [6]): 8%
- MIC (Moraxella catarrhalis): > 8 µg/mL
- AUC at 24 h [7]: 223 µg·h/mL
- half-life [8]: 1.5 h
- AUC [9]: 48.3 µg·h/mL
- AUC (Rattus norvegicus [10]): 109 µg·h/mL
- Activity (Rattus norvegicus [11]): Toxic
- Activity (Rattus norvegicus [12]): 8%
- IC50 (Cytochrome P450 2C9): > 900 µM
- MIC90 (Enterococcus faecium): 4 µg/mL (≈ 11.8 µM)
- half-life [13]: 6.2 h
- IC50 (Cytochrome P450 1A2): > 900 µM
- MIC90 (Staphylococcus aureus [3]): 2 µg/mL (≈ 5.88 µM)
- AUC (Canis familiaris [14]): 76.2 µg·h/mL
- IC50 [4]: 546 µM
- Activity (Rattus norvegicus [15]): 8%
- AUC at 24 h [16]: 619 µg·h/mL
- half-life [17]: 5.8 h
- Cmax [18]: 15900 ng/mL
- PD50 (Staphylococcus aureus [19]): <5 mg/kg
- MIC (Staphylococcus aureus [20]): 4 µg/mL (≈ 11.8 µM)
- PD50 (Staphylococcus aureus [21]): 1.7 mg/kg
- Activity (Streptococcus pneumoniae [22]): Active
- Activity (Staphylococcus): Active
- F (Canis familiaris [23]): 64%
- Activity (Enterococcus): Active
- MIC (Haemophilus influenzae): > 8 µg/mL
- IC50 (Cytochrome P450 2C19): > 900 µM
- MIC90 (Enterococcus faecalis): 4 µg/mL (≈ 11.8 µM)
- IC50 (Cytochrome P450 3A4): > 900 µM
- Cmax [24]: 17900 ng/mL
- IC50 (Escherichia coli): 3.4 µM
- Cmax [25]: 12300 ng/mL
- Ratio (Rattus norvegicus [26]): 4.5
- Vd [27]: 3.3 L/kg
- F (Rattus norvegicus [28]): 83%
- Activity (Rattus norvegicus [29]): 62%
- Vd [30]: 6.2 L/kg
- Vd [31]: 0.7 L/kg
